Key:
[1] = Bioavailability in rat at 1 mg/kg, iv and 2 mg/kg, po; assay type: ADME, organism-based; conditions: in vivo
[2] = Bioavailability in mouse at 1 mg/kg, iv and 2 mg/kg, po; assay type: ADME, organism-based; conditions: in vivo
[3] = Half life in dog at 1 mg/kg, iv or 2 mg/kg, po; assay type: ADME, organism-based, Canis lupus familiaris; conditions: in vivo
[4] = Cmax in mouse at 2 mg/kg, po; assay type: ADME, organism-based; design: dose 2 mg/kg, route oral; conditions: in vivo
[5] = biological target: Voltage-gated inwardly rectifying potassium channel KCNH2 (Homo sapiens, UniProt Q12809); experiment: Inhibition of hERG; assay type: toxicity
[6] = Plasma clearance in rhesus monkey at 1 mg/kg, iv or 2 mg/kg, po; assay type: ADME, organism-based, Macaca mulatta
Canis familiaris = experiment: AUC in dog at 2 mg/kg, po normalized to 1 mg/kg; assay type: ADME, organism-based, Canis lupus familiaris, Plasma; conditions: in vivo
[7] = Cmax in dog at 2 mg/kg, po; assay type: ADME, organism-based, Canis lupus familiaris; design: dose 2 mg/kg, route oral; conditions: in vivo
Dipeptidyl peptidase 2 = Dipeptidyl peptidase 2 (Homo sapiens, UniProt Q9UHL4); experiment: Inhibition of QPP
Rhesus monkey = experiment: AUC in rhesus monkey at 2 mg/kg, po normalized to 1 mg/kg; assay type: ADME, organism-based, Macaca mulatta, Plasma; conditions: in vivo
Dipeptidyl peptidase 9 = Dipeptidyl peptidase 9 (Homo sapiens, UniProt Q86TI2); experiment: Inhibition of DPP9
[8] = Plasma clearance in dog at 1 mg/kg, iv or 2 mg/kg, po; assay type: ADME, organism-based, Canis lupus familiaris
Dipeptidyl peptidase 4 [9] = biological target: T1, Dipeptidyl peptidase 4 (Homo sapiens, UniProt P27487); experiment: Inhibition of DPP4 in presence of 50% human serum
[10] = Plasma clearance in rat at 1 mg/kg, iv or 2 mg/kg, po; assay type: ADME, organism-based
[11] = Cmax in rhesus monkey at 2 mg/kg, po; assay type: ADME, organism-based, Macaca mulatta; design: dose 2 mg/kg, route oral; conditions: in vivo
Dipeptidyl peptidase 4 [12] = biological target: T1, Dipeptidyl peptidase 4; experiment: Inhibition of DPP4
[13] = Half life in rhesus monkey at 1 mg/kg, iv or 2 mg/kg, po; assay type: ADME, organism-based, Macaca mulatta; conditions: in vivo
[14] = Half life in rat at 1 mg/kg, iv or 2 mg/kg, po; assay type: ADME, organism-based; conditions: in vivo
[15] = Plasma clearance in mouse at 1 mg/kg, iv or 2 mg/kg, po; assay type: ADME, organism-based
[16] = biological target: Voltage-dependent L-type calcium channel subunit alpha-1S (Oryctolagus cuniculus, UniProt P07293); experiment: Inhibition of rabbit skeletal muscle L-type calcium channel
In short: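 Rabbit skeletal muscle membranes (40-70 µg) with [3H]-diltiazem (20 nM final) in 50 mM Tris pH 7.4. Serially diluted compound added; incubated 60 min at room temperature with shaking. Filtered through PEI-soaked filters, washed three times with ice-cold buffer, then counted. Nonspecific binding in 20 µM unlabeled diltiazem; total binding with DMSO only.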

Mus musculus = experiment: AUC in mouse at 2 mg/kg, po normalized to 1 mg/kg; assay type: ADME, organism-based, Plasma; conditions: in vivo
Rattus norvegicus = experiment: AUC in rat at 2 mg/kg, po normalized to 1 mg/kg; assay type: ADME, organism-based, Plasma; conditions: in vivo
[17] = biological target: Sodium channel protein type 5 subunit alpha (Homo sapiens, UniProt Q14524); experiment: Inhibition of human cardiac sodium channel
In short: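 Membranes from HEK293 cells stably expressing human cardiac Na+ channel hNav1.5 (40-80 µg), with [3H]-BPBTS (1 nM final), in 20 mM Tris-HCl pH 7.4 with 0.01 mg/mL bacitracin. Incubated 16 h at room temperature with shaking, then filtered and scintillation counted. Nonspecific binding was taken with 5 µM unlabeled ligand; total binding with DMSO only.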

[18] = Bioavailability in dog at 1 mg/kg, iv and 2 mg/kg, po; assay type: ADME, organism-based, Canis lupus familiaris; conditions: in vivo
Dipeptidyl peptidase 8 = Dipeptidyl peptidase 8 (Homo sapiens, UniProt Q6V1X1); experiment: Inhibition of DPP8
[19] = Half life in mouse at 1 mg/kg, iv or 2 mg/kg, po; assay type: ADME, organism-based; conditions: in vivo
[20] = Cmax in rat at 2 mg/kg, po; assay type: ADME, organism-based; design: dose 2 mg/kg, route oral; conditions: in vivo
[21] = Bioavailability in rhesus monkey at 1 mg/kg, iv and 2 mg/kg, po; assay type: ADME, organism-based, Macaca mulatta; conditions: in vivo
Xaa-Pro dipeptidase = biological target: T2, Xaa-Pro dipeptidase (Homo sapiens, UniProt P12955); experiment: Inhibition of prolidase
T2 sequence (P12955 whole entry): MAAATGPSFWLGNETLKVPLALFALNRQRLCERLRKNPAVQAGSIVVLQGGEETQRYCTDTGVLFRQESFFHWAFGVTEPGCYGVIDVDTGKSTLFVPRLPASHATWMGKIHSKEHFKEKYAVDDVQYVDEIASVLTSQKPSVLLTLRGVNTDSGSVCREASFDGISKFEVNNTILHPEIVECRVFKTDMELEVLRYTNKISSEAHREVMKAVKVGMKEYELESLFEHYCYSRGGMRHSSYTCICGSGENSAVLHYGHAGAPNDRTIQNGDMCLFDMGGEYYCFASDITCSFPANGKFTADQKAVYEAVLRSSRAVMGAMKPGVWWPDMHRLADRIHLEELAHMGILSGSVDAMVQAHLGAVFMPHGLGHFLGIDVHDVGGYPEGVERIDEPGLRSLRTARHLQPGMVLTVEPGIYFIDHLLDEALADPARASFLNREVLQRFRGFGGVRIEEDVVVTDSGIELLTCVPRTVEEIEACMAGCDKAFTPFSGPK

Prolyl endopeptidase FAP = biological target: T3, Prolyl endopeptidase FAP (Homo sapiens, UniProt Q12884); experiment: Inhibition of FAP
T3 sequence (Q12884 whole entry): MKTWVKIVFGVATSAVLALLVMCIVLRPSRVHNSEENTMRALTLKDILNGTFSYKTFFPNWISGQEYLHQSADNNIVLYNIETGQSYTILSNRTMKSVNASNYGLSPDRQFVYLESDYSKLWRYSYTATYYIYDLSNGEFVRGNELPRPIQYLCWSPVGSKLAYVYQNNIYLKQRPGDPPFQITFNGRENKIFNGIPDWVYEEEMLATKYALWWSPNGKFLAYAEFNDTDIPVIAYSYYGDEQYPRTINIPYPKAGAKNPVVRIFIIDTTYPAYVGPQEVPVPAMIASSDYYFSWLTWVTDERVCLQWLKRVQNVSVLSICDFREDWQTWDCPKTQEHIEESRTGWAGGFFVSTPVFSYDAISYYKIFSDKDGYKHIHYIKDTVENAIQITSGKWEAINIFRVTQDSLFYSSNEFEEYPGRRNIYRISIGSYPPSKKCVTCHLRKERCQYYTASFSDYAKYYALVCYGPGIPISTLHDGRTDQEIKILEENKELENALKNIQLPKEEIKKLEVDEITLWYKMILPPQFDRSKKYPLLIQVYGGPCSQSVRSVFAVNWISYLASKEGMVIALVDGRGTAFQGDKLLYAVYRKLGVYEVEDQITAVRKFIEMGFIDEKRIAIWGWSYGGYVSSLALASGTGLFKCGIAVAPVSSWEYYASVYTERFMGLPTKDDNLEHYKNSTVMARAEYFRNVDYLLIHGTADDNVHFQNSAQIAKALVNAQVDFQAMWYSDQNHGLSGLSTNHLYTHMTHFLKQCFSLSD

Xaa-Pro aminopeptidase 1 = Xaa-Pro aminopeptidase 1 (Homo sapiens, UniProt Q9NQW7); experiment: Inhibition of aminopeptidase P

Voltage-dependent L-type calcium channel subunit alpha-1S, sequence (P07293 whole entry): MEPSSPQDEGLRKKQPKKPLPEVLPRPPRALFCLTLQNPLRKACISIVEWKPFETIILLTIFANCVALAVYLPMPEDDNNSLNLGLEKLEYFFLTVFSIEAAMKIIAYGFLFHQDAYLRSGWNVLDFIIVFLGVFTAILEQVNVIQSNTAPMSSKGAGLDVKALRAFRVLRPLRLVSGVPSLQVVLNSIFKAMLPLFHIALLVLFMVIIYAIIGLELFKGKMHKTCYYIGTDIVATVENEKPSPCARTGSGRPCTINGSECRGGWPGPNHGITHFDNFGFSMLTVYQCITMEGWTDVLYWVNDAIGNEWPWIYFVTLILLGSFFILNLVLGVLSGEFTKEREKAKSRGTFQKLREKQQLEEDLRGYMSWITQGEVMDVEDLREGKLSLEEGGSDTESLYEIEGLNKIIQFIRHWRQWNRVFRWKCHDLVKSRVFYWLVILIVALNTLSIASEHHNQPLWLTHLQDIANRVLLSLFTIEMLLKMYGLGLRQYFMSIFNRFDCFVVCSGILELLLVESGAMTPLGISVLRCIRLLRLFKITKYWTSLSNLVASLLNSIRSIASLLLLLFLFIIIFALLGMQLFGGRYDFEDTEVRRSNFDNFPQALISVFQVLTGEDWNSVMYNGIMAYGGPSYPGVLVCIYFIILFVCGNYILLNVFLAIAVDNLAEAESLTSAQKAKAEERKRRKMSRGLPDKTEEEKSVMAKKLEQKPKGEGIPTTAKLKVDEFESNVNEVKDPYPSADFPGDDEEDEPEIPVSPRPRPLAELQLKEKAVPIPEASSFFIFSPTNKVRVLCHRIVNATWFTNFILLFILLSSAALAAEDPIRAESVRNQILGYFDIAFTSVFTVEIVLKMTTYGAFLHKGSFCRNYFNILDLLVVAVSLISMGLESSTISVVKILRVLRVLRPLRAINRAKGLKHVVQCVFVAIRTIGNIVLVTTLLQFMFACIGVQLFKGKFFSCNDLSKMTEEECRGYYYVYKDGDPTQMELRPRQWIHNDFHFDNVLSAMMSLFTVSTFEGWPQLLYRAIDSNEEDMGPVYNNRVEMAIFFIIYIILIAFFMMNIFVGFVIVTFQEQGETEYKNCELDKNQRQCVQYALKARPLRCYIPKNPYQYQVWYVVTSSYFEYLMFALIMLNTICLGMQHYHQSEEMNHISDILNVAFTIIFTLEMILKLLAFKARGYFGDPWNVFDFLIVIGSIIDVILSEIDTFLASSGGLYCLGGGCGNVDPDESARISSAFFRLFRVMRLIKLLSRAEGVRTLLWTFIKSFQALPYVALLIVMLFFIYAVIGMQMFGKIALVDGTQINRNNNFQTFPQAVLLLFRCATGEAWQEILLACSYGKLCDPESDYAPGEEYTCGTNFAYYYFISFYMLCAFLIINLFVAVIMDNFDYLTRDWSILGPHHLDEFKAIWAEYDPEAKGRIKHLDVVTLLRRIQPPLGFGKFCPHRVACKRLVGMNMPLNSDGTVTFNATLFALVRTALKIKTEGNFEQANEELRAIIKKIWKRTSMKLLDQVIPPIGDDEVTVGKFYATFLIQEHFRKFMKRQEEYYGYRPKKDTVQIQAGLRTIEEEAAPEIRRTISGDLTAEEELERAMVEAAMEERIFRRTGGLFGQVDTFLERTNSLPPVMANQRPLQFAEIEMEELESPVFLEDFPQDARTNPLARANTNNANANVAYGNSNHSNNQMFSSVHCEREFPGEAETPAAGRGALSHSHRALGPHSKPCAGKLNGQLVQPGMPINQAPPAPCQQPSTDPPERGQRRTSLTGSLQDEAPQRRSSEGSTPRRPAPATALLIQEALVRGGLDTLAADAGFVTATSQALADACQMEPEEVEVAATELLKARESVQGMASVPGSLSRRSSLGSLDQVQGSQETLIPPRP
Sodium channel protein type 5 subunit alpha, sequence (Q14524 whole entry): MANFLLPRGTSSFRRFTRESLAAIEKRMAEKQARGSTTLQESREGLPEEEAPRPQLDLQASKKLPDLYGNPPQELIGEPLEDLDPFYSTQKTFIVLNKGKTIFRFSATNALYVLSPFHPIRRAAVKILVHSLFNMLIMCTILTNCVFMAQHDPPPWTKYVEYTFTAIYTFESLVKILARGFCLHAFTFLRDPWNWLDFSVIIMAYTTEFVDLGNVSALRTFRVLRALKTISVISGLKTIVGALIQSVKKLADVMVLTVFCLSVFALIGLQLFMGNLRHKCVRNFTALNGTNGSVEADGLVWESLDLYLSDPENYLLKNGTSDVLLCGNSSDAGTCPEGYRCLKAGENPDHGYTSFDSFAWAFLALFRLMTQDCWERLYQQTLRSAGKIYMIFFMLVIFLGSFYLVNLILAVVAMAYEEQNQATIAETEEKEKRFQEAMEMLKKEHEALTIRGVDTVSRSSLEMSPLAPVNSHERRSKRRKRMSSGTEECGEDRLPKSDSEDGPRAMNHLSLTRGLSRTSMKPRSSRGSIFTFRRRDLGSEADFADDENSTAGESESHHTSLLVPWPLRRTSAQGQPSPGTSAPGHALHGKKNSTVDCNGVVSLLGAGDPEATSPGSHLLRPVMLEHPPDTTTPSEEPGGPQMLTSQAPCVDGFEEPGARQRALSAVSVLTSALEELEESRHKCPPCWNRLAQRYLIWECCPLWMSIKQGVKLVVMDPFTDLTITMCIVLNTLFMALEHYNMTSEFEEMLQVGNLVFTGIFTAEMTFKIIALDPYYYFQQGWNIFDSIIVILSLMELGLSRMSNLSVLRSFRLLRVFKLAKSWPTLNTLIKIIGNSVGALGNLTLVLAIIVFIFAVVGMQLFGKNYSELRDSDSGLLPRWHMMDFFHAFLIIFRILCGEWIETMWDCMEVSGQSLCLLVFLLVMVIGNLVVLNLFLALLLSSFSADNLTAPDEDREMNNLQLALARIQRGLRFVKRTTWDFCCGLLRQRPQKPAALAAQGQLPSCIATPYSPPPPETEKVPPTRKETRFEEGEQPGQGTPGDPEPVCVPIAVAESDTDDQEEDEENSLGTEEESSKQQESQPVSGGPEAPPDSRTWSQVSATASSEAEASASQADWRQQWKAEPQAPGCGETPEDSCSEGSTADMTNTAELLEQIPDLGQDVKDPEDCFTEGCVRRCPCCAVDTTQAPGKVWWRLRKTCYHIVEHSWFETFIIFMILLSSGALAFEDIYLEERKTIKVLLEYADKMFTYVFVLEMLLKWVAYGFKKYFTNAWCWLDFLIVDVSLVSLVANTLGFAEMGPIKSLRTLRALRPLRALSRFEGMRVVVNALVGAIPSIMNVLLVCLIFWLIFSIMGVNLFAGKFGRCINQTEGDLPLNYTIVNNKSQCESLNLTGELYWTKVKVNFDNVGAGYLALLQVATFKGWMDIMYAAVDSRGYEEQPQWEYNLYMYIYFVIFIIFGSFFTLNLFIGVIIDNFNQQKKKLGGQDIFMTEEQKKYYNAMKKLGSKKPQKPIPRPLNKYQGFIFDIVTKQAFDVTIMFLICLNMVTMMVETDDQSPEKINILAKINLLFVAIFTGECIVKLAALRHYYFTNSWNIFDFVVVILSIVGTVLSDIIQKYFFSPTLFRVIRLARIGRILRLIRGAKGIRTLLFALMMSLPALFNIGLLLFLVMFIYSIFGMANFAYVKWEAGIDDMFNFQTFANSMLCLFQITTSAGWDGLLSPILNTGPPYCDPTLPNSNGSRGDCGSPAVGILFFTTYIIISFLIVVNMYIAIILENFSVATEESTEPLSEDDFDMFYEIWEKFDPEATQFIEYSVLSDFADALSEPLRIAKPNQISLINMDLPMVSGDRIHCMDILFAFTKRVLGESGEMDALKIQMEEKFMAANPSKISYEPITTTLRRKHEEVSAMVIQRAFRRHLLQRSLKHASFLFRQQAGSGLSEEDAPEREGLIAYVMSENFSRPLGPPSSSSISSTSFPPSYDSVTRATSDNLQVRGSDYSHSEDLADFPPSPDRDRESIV
T1 sequence (P27487 whole entry): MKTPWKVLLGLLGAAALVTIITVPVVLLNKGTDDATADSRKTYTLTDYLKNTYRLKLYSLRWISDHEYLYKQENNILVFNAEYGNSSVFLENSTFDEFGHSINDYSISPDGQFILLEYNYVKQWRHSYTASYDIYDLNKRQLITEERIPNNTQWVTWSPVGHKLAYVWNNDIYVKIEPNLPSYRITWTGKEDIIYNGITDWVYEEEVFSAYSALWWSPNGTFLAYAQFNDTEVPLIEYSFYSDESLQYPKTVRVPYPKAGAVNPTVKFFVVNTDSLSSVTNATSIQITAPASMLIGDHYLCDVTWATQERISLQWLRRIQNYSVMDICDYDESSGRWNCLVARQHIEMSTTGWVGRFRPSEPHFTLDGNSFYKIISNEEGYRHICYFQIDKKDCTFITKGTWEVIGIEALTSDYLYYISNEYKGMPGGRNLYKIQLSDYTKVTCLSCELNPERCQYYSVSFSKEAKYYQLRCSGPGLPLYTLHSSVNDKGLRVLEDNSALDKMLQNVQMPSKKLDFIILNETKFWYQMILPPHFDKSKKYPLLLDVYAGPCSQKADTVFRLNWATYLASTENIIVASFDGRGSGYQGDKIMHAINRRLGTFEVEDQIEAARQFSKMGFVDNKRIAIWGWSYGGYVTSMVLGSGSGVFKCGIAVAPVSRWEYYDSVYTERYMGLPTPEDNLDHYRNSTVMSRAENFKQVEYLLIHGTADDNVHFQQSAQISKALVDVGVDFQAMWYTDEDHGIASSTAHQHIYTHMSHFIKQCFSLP

Structure (SMILES) | bioavailability [1] [%] | half-life [3] [h] | AUC (Canis familiaris) [µM·h] | Cmax [7] [µM] | IC50 (Dipeptidyl peptidase 2) [µM] | IC50 (Dipeptidyl peptidase 9) [µM] | clearance [8] [mL/min/kg] | IC50 (Dipeptidyl peptidase 4 [9]) [µM] | clearance [10] [mL/min/kg] | IC50 (Dipeptidyl peptidase 4 [12]) [µM] | half-life [14] [h] | IC50 [16] [µM] | AUC (Rattus norvegicus) [µM·h] | IC50 [17] [µM] | bioavailability [18] [%] | IC50 (Dipeptidyl peptidase 8) [µM] | Cmax [20] [µM] | IC50 (Xaa-Pro dipeptidase) [µM] | IC50 (Prolyl endopeptidase FAP) [µM] | IC50 (Xaa-Pro aminopeptidase 1) [µM] | further results
CN(C)C(=O)[C@@H](c1ccc(-c2ccc3ncnn3c2)cc1)[C@H](N)C(=O)N1CCC(F)(F)C1.O=C(O)C(F)(F)F | 100 | 4.8 | 16 | 6.3 | 61 | > 100 | 1.8 | 0.071 | 2.8 | 0.0063 | 1.6 | > 100 | 15 | > 100 | 73 | > 100 | 6.9 |  |  |  | bioavailability [2]: 68%; Cmax [4]: 11 µM; IC50 [5]: > 100 µM; clearance [6]: 5.3 mL/min/kg; AUC (Rhesus monkey): 4 µM·h; Cmax [11]: 2.8 µM; half-life [13]: 6.3 h; clearance [15]: 1.2 mL/min/kg; AUC (Mus musculus): 23 µM·h; half-life [19]: 6.7 h; bioavailability [21]: 56%
CN(C)C(=O)[C@@H](c1ccc(-c2ccc(=O)n(C)c2)cc1)[C@H](N)C(=O)N1CC[C@H](F)C1.O=C(O)C(F)(F)F | 2 |  |  |  | > 100 | > 100 |  | 0.079 | 15 | 0.008 | 1.2 |  | 0.048 |  |  | > 100 | 0.021 | > 40 | > 40 | > 40 | 
CN(C)C(=O)[C@@H](c1ccc(-c2ccn3ncnc3c2)cc1)[C@H](N)C(=O)N1CCC(F)(F)C1.O=C(O)C(F)(F)F | 69 | 3.4 | 20 | 9.5 | 26 | > 100 | 1.5 | 0.034 | 1.8 | 0.0062 | 1.1 | 54 | 15 | > 100 | 81 | > 100 | 7.8 | > 40 | > 40 | > 40 | IC50 [5]: 16 µM
CN(C)C(=O)[C@@H](c1ccc(-c2ccc3ncnn3c2)cc1)[C@H](N)C(=O)N1CCCC1.O=C(O)C(F)(F)F | 46 | 1.1 | 6.8 | 5.9 | > 100 | 14 | 5.9 | 0.063 | 7.7 | 0.0052 | 1.6 |  | 2.9 |  | 98 | > 100 | 2.1 | > 40 | > 40 | > 40 | 
CN(C)C(=O)[C@@H](c1ccc(-c2ccc3ncnn3c2)cc1)[C@H](N)C(=O)N1CC[C@H](F)C1.O=C(O)C(F)(F)F |  | 2.4 | 12 | 6.6 | > 100 | > 100 | 3.1 |  | 7 |  | 2 |  | 2.4 |  |  | > 100 | 2.3 | > 40 | > 40 | > 40 | 
CN(C)C(=O)[C@@H](c1ccc(-c2ccc3ncnn3c2)cc1)[C@H](N)C(=O)N1CC(F)C1.O=C(O)C(F)(F)F | 37 | 2 | 6.9 | 4 | > 100 | > 100 | 6.1 | 0.041 | 7.3 | 0.0027 | 2.1 |  | 2.2 |  | 100 | > 100 | 2.4 | > 40 | > 40 | > 40 | 
CN(C)C(=O)[C@@H](c1ccc(-c2ccn3nccc3n2)cc1)[C@H](N)C(=O)N1CCC(F)(F)C1.O=C(O)C(F)(F)F | 79 | 3.1 | 38 | 22 | 18 | > 100 | 1 | 0.057 | 1.4 | 0.0075 | 2.7 | 15 | 24 | 60 | 100 | > 100 | 8.9 | > 40 | > 40 | > 40 | 
